According to ChEMBL document CHEMBL3259684, “Dual inhibition of the α-glucosidase and butyrylcholinesterase studied by molecular field topology analysis” (Eur J Med Chem, 2014):

How the values were obtained:
Cholinesterase = Cholinesterase (Homo sapiens, UniProt P06276); test: Inhibition of BChE (unknown origin) using BCh iodide as substrate preincubated for 15 mins prior to substrate addition measured after 10 mins by Ellman's method
[1] = Inhibition of yeast alpha-glucosidase type 3 using p-nitrophenyl-alpha-D-glucopyranoside as substrate preincubated with substrate for 5 mins prior to enzyme challenge for 30 mins by absorbance analysis; set-up: species or system Saccharomyces cerevisiae
Outline: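 Yeast enzyme at 0.1 units/ml in pH 6.8 potassium phosphate/MgCl2 buffer; substrate stock 6 mmol/L. Compound (sample solution 0.6 mg/ml in DMSO) mixed with buffer, water and substrate, held 5 min at 37 °C, then enzyme added; reaction 30 min at 37 °C, stopped with 0.4 mol/L glycine buffer pH 10; p-nitrophenol read at 410 nm. Deoxynojirimycin as reference inhibitor.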

Sequence of Cholinesterase (P06276 whole entry): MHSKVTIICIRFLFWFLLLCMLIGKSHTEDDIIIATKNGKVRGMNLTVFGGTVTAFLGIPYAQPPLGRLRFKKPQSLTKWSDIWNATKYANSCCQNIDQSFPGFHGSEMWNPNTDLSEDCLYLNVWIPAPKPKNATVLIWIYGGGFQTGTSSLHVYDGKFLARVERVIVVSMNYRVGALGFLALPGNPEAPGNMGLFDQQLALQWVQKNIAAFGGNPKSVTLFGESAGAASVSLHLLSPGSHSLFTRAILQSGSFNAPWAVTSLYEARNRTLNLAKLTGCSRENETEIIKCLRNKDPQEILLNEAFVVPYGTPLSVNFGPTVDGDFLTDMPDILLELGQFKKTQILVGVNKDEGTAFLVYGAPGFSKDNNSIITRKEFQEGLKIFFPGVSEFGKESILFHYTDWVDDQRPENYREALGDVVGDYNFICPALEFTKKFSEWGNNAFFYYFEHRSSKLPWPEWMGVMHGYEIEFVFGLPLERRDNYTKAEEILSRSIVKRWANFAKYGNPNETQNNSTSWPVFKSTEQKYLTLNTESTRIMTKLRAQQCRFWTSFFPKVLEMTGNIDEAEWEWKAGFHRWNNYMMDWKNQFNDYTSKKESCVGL

Structure (SMILES)	IC50 (Cholinesterase)	IC50 [1]
COc1ccccc1/C=C/C(=O)c1ccccc1	27 µM	
O=C(/C=C/c1ccc([N+](=O)[O-])cc1)c1ccccc1	32 µM	3850 µM
O=[N+]([O-])c1ccc(-n2cc(-c3ccccc3)nn2)cc1	250 µM	235 µM
O=C(/C=C/c1ccccc1O)c1ccccc1	105 µM	
O=C(/C=C/c1ccccc1O)c1ccccc1O	13 µM	49.4 µM
Nc1ccc(C(=O)/C=C/c2ccccc2Br)cc1	26 µM	
c1ccc(C2=Nc3ccccc3SC(c3ccccc3)C2)cc1 (stereo unspecified)		33 µM
Oc1ccccc1C1=Nc2ccccc2SC(c2ccccc2)C1 (stereo unspecified)	62 µM	12.8 µM
Oc1ccccc1C1=Nc2ccccc2SC(c2ccc(Cl)cc2)C1 (stereo unspecified)		18 µM
Oc1ccccc1C1=Nc2ccccc2SC(c2ccc(F)cc2)C1 (stereo unspecified)	14 µM	12 µM
COc1ccc(C2CC(c3ccccc3O)=Nc3ccccc3S2)cc1 (stereo unspecified)		11.9 µM
Cc1ccc(C2CC(c3ccccc3O)=Nc3ccccc3S2)cc1 (stereo unspecified)	14 µM	12 µM
O=C(/C=C/c1ccc2c(c1)OCO2)c1ccccc1		1870 µM
O=C(/C=C/c1ccc2c(c1)OCO2)c1ccccc1O		151 µM
COc1cccc(/C=C/C(=O)c2ccccc2)c1	32 µM	151 µM
CCCCCCCCCCCCCCCCn1cc(C2(O)CCCCC2)nn1	500 µM	1190 µM
OC1(c2cn(-c3ccccc3Cl)nn2)CCCCC1	430 µM	370 µM
O=[N+]([O-])c1cccc(-n2cc(C3(O)CCCCC3)nn2)c1	585 µM	862 µM
Clc1ccccc1-n1cc(-c2ccccc2)nn1	41.3 µM	57.2 µM
Brc1ccc(-n2cc(-c3ccccc3)nn2)cc1	375 µM	409 µM
O=[N+]([O-])c1cccc(-n2cc(-c3ccccc3)nn2)c1	499 µM	520 µM
N#Cc1cc([N+](=O)[O-])ccc1-n1cc(C2(O)CCCCC2)nn1	42.4 µM	49.7 µM
O=C(On1cc(C2(O)CCCCC2)nn1)c1ccccc1	248 µM	1090 µM
CCCCCCCCc1ccc(-n2cc(C3(O)CCCCC3)nn2)cc1	43.6 µM	658 µM
OC1(c2cn(-c3ccc(Cl)cc3)nn2)CCCCC1	294 µM	1390 µM
COC(=O)Cc1ccc(-n2cc(C3(O)CCCCC3)nn2)cc1	568 µM	812 µM
O=[N+]([O-])c1ccc(-n2cc(C3(O)CCCCC3)nn2)cc1	409 µM	320 µM

Structure (SMILES)	IC50 (Cholinesterase)	IC50 [1]
Cc1ccc(-n2cc(C3(O)CCCCC3)nn2)c(Cl)c1	65.5 µM	366 µM
CC(=O)c1cccc(-n2cc(C3(O)CCCCC3)nn2)c1	452 µM	320 µM
OC1(c2cn(-c3cccc(Cl)c3)nn2)CCCCC1	512 µM	1390 µM
OC1(c2cn(-c3ccc(Br)cc3)nn2)CCCCC1	298 µM	325 µM
COc1cccc(-n2cc(C3(O)CCCCC3)nn2)c1	83.3 µM	245 µM
CC(=O)c1cccc(-n2cc(-c3ccccc3)nn2)c1	451 µM	265 µM
CC(=O)c1ccccc1-n1cc(-c2ccccc2)nn1	295 µM	313 µM
O=[N+]([O-])c1ccccc1-n1cc(C2(O)CCCCC2)nn1	333 µM	1710 µM
COC(=O)Cn1cc(C2(O)CCCCC2)nn1	362 µM	255 µM
OC1(c2cn(-c3ccncc3)nn2)CCCCC1	385 µM	520 µM
Clc1ccc(-n2cc(-c3ccccc3)nn2)cc1	555 µM	378 µM
CCCCCCCCCCCCCCCCn1cc(-c2ccccc2)nn1	454 µM	370 µM
CC(=O)c1ccc(-n2cc(C3(O)CCCCC3)nn2)cc1	450 µM	1560 µM
O=[N+]([O-])c1ccccc1-n1cc(-c2ccccc2)nn1		6760 µM
Oc1ccc(C2=Nc3ccccc3SC(c3cccs3)C2)cc1 (stereo unspecified)	3.97 µM	
Oc1ccc(C2=Nc3ccccc3SC(c3cccc(O)c3)C2)cc1 (stereo unspecified)	4.7 µM	
c1ccc(C2=Nc3ccccc3SC(c3cccs3)C2)cc1 (stereo unspecified)	9.1 µM	
Cc1ccc(C2CC(c3cccc(O)c3)=Nc3ccccc3S2)c(C)c1 (stereo unspecified)	19.7 µM	
O=[N+]([O-])c1ccc(C2CC(c3ccccc3O)=Nc3ccccc3S2)cc1 (stereo unspecified)	57 µM	
CCSc1ccccc1-c1cnc(-c2ccsc2)[nH]1	0.1 µM	
COc1ccc(C(=O)/C=C/c2ccc(N)cc2)cc1		20.2 µM
COc1cccc(/C=C/C(=O)c2ccc(N)cc2)c1		93 µM
COc1cccc(/C=C/C(=O)c2ccccc2O)c1		130 µM
O=C(/C=C/c1ccccc1)c1ccccc1O [2'-HYDROXYCHALCONE]	84 µM	15 µM
COc1ccc(/C=C/C(=O)c2ccccc2)cc1 [4-METHOXY CHALCONE]	42 µM	
O=C(/C=C/c1ccccc1)c1ccccc1 [CHALCONE]	87 µM	
